Assay [1] relates to HepG2. In words: Induction of apoptosis in human HepG2 cells assessed as viable cells at IC50 after 24 hrs by annexin V-FITC/propidium iodide staining-based flow cytometry (reference value: 90.5%). Format: functional. Background: Flow cytometry measures light scatter and fluorescence of single cells or particles in a stream.
The test system of assay [2] is HepG2. In words: Selectivity index, ratio of IC50 for human LO2 cells to human HepG2 cells.
Assay [3] concerns HepG2. In words: Induction of cell cycle arrest in human HepG2 cells assessed as accumulation at S phase at IC50 after 24 hrs by propidium iodide staining-based flow cytometry (reference value: 16.1%). The format is functional.
Assay [4] has as its system HepG2. In words: Induction of apoptosis in human HepG2 cells assessed as early apoptotic cells at IC50 after 24 hrs by annexin V-FITC/propidium iodide staining-based flow cytometry (reference value: 0.41%).
The test system of assay [5] is HepG2. In words: Induction of apoptosis in human HepG2 cells assessed as nectrotic cells at IC50 after 24 hrs by annexin V-FITC/propidium iodide staining-based flow cytometry (reference value: 6.70%). The format is functional.
For assay [6], the system named is HepG2. In words: Induction of cell cycle arrest in human HepG2 cells assessed as accumulation at G0/G1 phase at IC50 after 24 hrs by propidium iodide staining-based flow cytometry (reference value: 67.5%). The format is functional.
The subject of assay [7] is HepG2. Nature of the assay: Induction of apoptosis in human HepG2 cells assessed as early apoptotic cells at IC50 after 4 hrs by annexin V-FITC/propidium iodide staining-based flow cytometry (reference value: 0.41%). Format: functional.
For assay [8], the system named is HepG2. In words: Induction of apoptosis in human HepG2 cells assessed as late apoptotic cells at IC50 after 24 hrs by annexin V-FITC/propidium iodide staining-based flow cytometry (reference value: 1.77%). The format is functional.
In assay [9] the test system is HepG2. Nature of the assay: Induction of apoptosis in human HepG2 cells assessed as nectrotic cells at IC50 after 4 hrs by annexin V-FITC/propidium iodide staining-based flow cytometry (reference value: 0.46%). The format is functional.
Assay [10] deals with HepG2. Nature of the assay: Induction of cell cycle arrest in human HepG2 cells assessed as accumulation at G2/M phase at IC50 after 24 hrs by propidium iodide staining-based flow cytometry (reference value: 16.4%). Format: functional.
Assay [11] in a line: Cytotoxicity against human LO2 cells after 48 hrs by MTT assay. The settings on record: L02, 48 h. Format: cell-based. Put shortly: (§1)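 After 48 h, MTT (5 mg/mL in PBS) added, 4 h at 37 °C, DMSO added, absorbance read at 570 nm. IC50 is the 50% growth-inhibition concentration, mean of three independent experiments.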
Background: Tetrazolium dyes change colour on reduction, which living cells bring about.

The subject of assay [12] is HepG2. Nature of the assay: Antiproliferative activity against human HepG2 cells after 48 hrs by MTT assay. Format: functional, cell-based. The settings on record: HepG2, 48 h. The gist of the method:
as §1

Assay [13] concerns HepG2. In words: Induction of apoptosis in human HepG2 cells assessed as late apoptotic cells at IC50 after 4 hrs by annexin V-FITC/propidium iodide staining-based flow cytometry (reference value: 0.53%). The format is functional.
Assay [14] has as its system HepG2. In words: Induction of apoptosis in human HepG2 cells assessed as viable cells at IC50 after 4 hrs by annexin V-FITC/propidium iodide staining-based flow cytometry (reference value: 98.6%). Format: functional.
A further assay deals with LN-229. In words: Induction of cell cycle arrest in human LNT229 cells assessed as accumulation at G2/M phase at 100 uM after 24 hrs by propidium iodide staining-based flow cytometry (reference value: 34%). The format is functional.
A further assay has as its system T-24. Nature of the assay: Induction of cell cycle arrest in human T24 cells assessed as accumulation at G2/M phase at 160 uM after 24 hrs by propidium iodide staining-based flow cytometry (reference value: 14.45%). The format is functional.
A further assay relates to BGC-823. Nature of the assay: Induction of apoptosis in human BGC823 cells at 80 uM after 24 hrs by annexin V-FITC/propidium iodide staining-based flow cytometry (reference value: 1.5%). Format: functional.

For orientation: IC50 means the concentration that inhibits the measured activity by half.

For the molecule `COC(=O)[C@H](C)NP(=O)(Oc1ccccc1)Oc1ccc2c(=O)c(-c3ccc(OC(C)=O)cc3)coc2c1` (some centres not stated), the Activity with HepG2 [1] is reported as 51.19%; in the assay with HepG2 [3] it was 1.2%; in the assay on HepG2 [4] it was 44.16%; in the assay with HepG2 [5], 2.08%; with HepG2 [6] it was 0.7%; in the assay on HepG2 [7], 0.69%. Further, the Activity is 2.56% in the assay with HepG2 [8]; 0.76% in the assay with HepG2 [9]; 98.1% in the assay with HepG2 [10]; 1.43% in the assay on HepG2 [13]; 97.12% in the assay on HepG2 [14]. The “Ratio IC50” value in the assay with HepG2 [2] was found to be 4.418. Besides, the results for the half-inhibitory concentration (IC50) (in assay [11]; in the assay on HepG2 [12]) were 24.3 µM and 5.5 µM, respectively.

`O=c1c(-c2ccc(O)cc2)coc2cc(O)cc(O)c12` [GENISTEIN]: the IC50 (in assay [11]; in the assay with HepG2 [12]) was above 100 µM each time. Further, the Activity in the assay with LN-229 is 58%.

Regarding `COC(=O)[C@H](C)NP(=O)(Oc1ccccc1)Oc1cc(OC(C)=O)c2c(=O)c(-c3ccc(OC(C)=O)cc3)coc2c1` (some centres not stated), the Activity in the assay on HepG2 [1] is given as 74.34%; with HepG2 [3], 1.8%; in the assay on HepG2 [4] it was 3.99%; in the assay on HepG2 [5], 18.62%; with HepG2 [6], 1.6%; in the assay on HepG2 [7], 0.74%. The Activity with HepG2 [8] turned out to be 3.06%; in the assay on HepG2 [9], 0.97%; in the assay on HepG2 [10] it was 96.6%; in the assay on HepG2 [13], 1.22%; in the assay with HepG2 [14], 97.07%. In addition, the “Ratio IC50” value in the assay with HepG2 [2] was determined as 1.803. In addition, the IC50 in assay [11] worked out at 11.9 µM; with HepG2 [12], 6.6 µM.

As to `COC(=O)[C@H](C)NP(=O)(Oc1ccccc1)Oc1cc(OC(C)=O)c2c(=O)cc(-c3ccc(OC(C)=O)cc3)oc2c1` (some centres not stated), the Activity was determined as 85.42% in the assay with HepG2 [1]; 16.4% in the assay with HepG2 [3]; 1.31% in the assay on HepG2 [4]; 9.88% in the assay with HepG2 [5]; 11% in the assay on HepG2 [6]; 0.45% with HepG2 [7]. The Activity was 3.4% with HepG2 [8]; 3.58% in the assay on HepG2 [9]; 72.6% in the assay with HepG2 [10]; 6.95% in the assay on HepG2 [13]; 89.02% in the assay on HepG2 [14]. Moreover, the “Ratio IC50” value with HepG2 [2] is 2.467. Also, the values for the IC50 (in [11]; with HepG2 [12]) were 22.2 µM and 9 µM, respectively.

Take `O=c1cc(-c2ccc(O)cc2)oc2cc(O)cc(O)c12` [APIGENIN]: the “Ratio IC50” value with HepG2 [2] is reported as above 1.425. Also, the Activity in the assay on T-24 stood at 37.94%. Further, the concentration for half-maximal inhibition (IC50) in assay [11] is above 100 µM; in the assay with HepG2 [12] it was 70.2 µM.

In the assay on BGC-823, `O=c1c(-c2ccc(O)cc2)coc2cc(O)ccc12` [DAIDZEIN] returned an Activity of 32.5%. Also, the IC50 (in assay [11]; in the assay on HepG2 [12]) was above 100 µM throughout.

For the origin of these results see ChEMBL document CHEMBL3769357, “Phosphoramidate protides of five flavones and their antiproliferative activity against HepG2 and L-O2 cell lines” (Eur J Med Chem, 2016).
